Measurements: ChEMBL document CHEMBL1156966, “A new cytotoxic tambjamine alkaloid from the Azorean nudibranch Tambja ceutae” (Bioorg Med Chem Lett, 2010)

Experiments:
[1] = tested on: 3T3-L1; assay: Cytotoxicity against mouse 3T3L1 cells after 48 hrs by MTT assay; assay type: cell-based; settings: 3T3-L1, 48 h
How it was run: (§1)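 Cells exposed 48 h to a range of concentrations, then counted. Viability and proliferation read by MTT, which measures mitochondrial dehydrogenase activity.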

[2] = tested on: C6; assay: Cytotoxicity against rat C6 cells after 48 hrs by MTT assay; assay type: functional, cell-based; settings: C6, 48 h; how it was run: as §1
[3] = tested on: Caco-2; assay: Cytotoxicity against human Caco-2 cells after 48 hrs by MTT assay; assay type: functional, cell-based; settings: Caco-2, 48 h; how it was run: as §1
[4] = tested on: HeLa; assay: Cytotoxicity against human HeLa cells after 48 hrs by MTT assay; assay type: functional, cell-based; how it was run: as §1
[5] = tested on: H9c2; assay: Cytotoxicity against rat H9c2 cells after 48 hrs by MTT assay; assay type: cell-based; settings: H9c2, 48 h; how it was run: as §1

SMILES | IC50 [1] [µM] | IC50 [2] [µM] | IC50 [3] [µM] | IC50 [4] [µM] | IC50 [5] [µM]
COC1=CC(c2ccc[nH]2)=N/C1=C/c1[nH]c(-c2ccc[nH]2)cc1OC | 24 | 7 | 91 | 70 | 107
COC1=CC(c2ccc[nH]2)=N/C1=C\NCCC(C)C [TAMBJAMINE K] | 19 | 14 | 0.0035 | 14.6 | 2.7
